pIC50: −log10 of the molar value.
Legend:
[1] = target: T1, cAMP and cAMP-inhibited cGMP 3',5'-cyclic phosphodiesterase 10A (Homo sapiens, UniProt Q9Y233); assay: Inhibition of Ca2+/calmodulin-induced recombinant human full length N-terminal GST-tagged PDE10A1 expressed in baculovirus infected Sf9 cells using cAMP as substrate pretreated for 10 mins followed by substrate addition and measured after 40 mins by kinase-Glo luminescence assay; conditions: for pIC50: read-out: IC50
[2] = target: Dual specificity calcium/calmodulin-dependent 3',5'-cyclic nucleotide phosphodiesterase 1C (Homo sapiens, UniProt Q14123); assay: Inhibition of Ca2+/calmodulin-induced full-length recombinant human N-terminal GST-tagged PDE1C expressed in baculovirus infected Sf9 insect cells using cAMP as substrate pretreated for 10 mins followed by substrate addition and measured after 30 mins by kinase-Glo luminescence assay
Method in brief: (§1)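 Selectivity screen run as a PDE-Glo enzymatic-activity luminescence assay, with IC50 values determined against each counter-screen PDE isoform.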

[3] = target: High affinity cGMP-specific 3',5'-cyclic phosphodiesterase 9A (Homo sapiens, UniProt O76083); assay: Inhibition of Ca2+/calmodulin-induced recombinant human full length N-terminal GST-tagged PDE9A2 expressed in baculovirus infected Sf9 cells using cGMP as substrate pretreated for 10 mins followed by substrate addition and measured after 60 mins by kinase-Glo luminescence assay; method in brief: as §1
[4] = Intrinsic clearance in rat liver microsomes in presence of NADP/G6P/G6P dehydrogenase/MgCl2 by LC/MS analysis; assay type: ADME, microsome; conditions: read-out: CLH
Method in brief: (§2)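 Phase-1 liver microsomal stability assay for the named species, with intrinsic clearance reported in µl x min^-1 x mg^-1.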

[5] = Intrinsic clearance in human liver microsomes in presence of NADP/G6P/G6P dehydrogenase/MgCl2 by LC/MS analysis; assay type: ADME, microsome; conditions: read-out: CLH; method in brief: as §2
[6] = target: T1, cAMP and cAMP-inhibited cGMP 3',5'-cyclic phosphodiesterase 10A; assay: Inhibition of PDE10 (unknown origin)
[7] = Intrinsic clearance in rat liver microsomes; assay type: ADME, microsome

Chain of High affinity cGMP-specific 3',5'-cyclic phosphodiesterase 9A (O76083 whole entry): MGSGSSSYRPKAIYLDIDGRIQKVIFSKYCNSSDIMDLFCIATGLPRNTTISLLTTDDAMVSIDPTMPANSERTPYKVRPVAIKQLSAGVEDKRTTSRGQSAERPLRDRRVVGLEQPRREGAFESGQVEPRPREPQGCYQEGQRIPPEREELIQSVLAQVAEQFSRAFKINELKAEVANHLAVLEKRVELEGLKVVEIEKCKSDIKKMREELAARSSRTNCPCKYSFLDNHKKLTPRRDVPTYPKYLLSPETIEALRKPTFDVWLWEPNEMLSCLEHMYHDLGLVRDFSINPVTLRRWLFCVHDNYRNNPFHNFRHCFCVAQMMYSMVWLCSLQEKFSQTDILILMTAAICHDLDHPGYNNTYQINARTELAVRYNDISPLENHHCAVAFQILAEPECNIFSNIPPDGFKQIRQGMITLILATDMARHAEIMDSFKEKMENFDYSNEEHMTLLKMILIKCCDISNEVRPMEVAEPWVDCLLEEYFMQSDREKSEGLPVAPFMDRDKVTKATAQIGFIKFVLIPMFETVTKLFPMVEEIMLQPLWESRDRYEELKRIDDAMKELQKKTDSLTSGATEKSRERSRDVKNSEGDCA
Chain of Dual specificity calcium/calmodulin-dependent 3',5'-cyclic nucleotide phosphodiesterase 1C (Q14123 whole entry, canonical isoform): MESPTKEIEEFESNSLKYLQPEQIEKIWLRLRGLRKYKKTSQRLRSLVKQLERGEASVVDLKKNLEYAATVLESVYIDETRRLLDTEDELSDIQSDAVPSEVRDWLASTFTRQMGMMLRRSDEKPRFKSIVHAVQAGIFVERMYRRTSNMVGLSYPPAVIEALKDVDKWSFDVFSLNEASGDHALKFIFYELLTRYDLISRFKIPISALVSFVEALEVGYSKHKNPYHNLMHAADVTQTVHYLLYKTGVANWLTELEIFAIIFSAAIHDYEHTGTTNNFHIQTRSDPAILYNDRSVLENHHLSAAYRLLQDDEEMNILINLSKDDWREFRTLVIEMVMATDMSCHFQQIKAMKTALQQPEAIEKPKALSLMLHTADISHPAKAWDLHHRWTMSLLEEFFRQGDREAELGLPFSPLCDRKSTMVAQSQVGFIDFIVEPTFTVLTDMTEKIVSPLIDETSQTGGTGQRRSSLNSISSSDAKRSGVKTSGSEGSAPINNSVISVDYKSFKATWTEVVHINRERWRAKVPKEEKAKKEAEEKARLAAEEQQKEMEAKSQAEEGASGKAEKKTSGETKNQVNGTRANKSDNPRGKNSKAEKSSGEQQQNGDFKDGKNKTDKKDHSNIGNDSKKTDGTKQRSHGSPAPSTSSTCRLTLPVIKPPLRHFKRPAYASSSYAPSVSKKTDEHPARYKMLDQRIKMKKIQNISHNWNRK
T1 sequence (Q9Y233 whole entry): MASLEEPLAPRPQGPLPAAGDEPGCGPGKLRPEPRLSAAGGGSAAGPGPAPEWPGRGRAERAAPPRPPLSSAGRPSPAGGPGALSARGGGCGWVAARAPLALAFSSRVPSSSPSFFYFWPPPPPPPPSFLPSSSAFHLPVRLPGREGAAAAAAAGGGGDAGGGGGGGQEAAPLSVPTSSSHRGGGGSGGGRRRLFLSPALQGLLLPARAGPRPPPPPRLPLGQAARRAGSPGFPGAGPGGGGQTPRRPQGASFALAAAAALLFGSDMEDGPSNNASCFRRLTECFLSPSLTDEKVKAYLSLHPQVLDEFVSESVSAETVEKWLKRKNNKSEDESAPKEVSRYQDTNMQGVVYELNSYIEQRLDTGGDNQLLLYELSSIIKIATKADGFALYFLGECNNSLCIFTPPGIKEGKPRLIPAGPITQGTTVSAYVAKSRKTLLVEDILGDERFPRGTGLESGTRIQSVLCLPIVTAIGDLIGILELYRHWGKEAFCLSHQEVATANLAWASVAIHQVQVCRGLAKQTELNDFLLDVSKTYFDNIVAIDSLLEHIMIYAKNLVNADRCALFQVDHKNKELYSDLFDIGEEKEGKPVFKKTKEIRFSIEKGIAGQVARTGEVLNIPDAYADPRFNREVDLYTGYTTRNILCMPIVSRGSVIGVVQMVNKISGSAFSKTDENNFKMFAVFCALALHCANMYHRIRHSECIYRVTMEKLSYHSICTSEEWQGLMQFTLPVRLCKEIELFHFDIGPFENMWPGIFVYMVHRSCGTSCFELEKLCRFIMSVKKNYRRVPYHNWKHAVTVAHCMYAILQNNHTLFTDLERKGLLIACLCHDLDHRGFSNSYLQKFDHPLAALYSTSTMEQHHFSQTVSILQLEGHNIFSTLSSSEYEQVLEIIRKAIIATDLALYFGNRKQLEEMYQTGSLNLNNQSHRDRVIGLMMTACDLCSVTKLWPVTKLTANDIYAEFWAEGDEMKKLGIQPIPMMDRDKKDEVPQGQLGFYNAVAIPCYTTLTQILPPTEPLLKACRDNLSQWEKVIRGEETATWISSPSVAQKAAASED

## Cc1nc(-c2ccn3nc(-c4ccccc4)nc3c2)nc2ccccc12
[1]
  pIC50: 6.05

## Cc1ncc(C)n2nc(-c3ccc4nc(-c5cncs5)[nH]c4c3)nc12
[1]
  pIC50: 6.87
[2]
  pIC50: < 5.00
[3]
  pIC50: < 5.00

## Cc1csc(-c2nc3ccc(-c4nc5c(C)ncc(C)n5n4)cc3[nH]2)n1
[1]
  pIC50: 6.93
[2]
  pIC50: < 5.00
[3]
  pIC50: < 5.00

## COc1ccc(OC)c(-c2cn3ccc(-c4nc5c(C)ncc(C)n5n4)nc3n2)c1
[1]
  pIC50: < 6.55

## Cc1cc(C)n2nc(-c3ccn4nc(-c5ncccn5)nc4c3)nc2n1
[1]
  pIC50: < 5.30

## Cc1ncc(C)n2nc(-c3ccc4nc(-c5ccccc5OC(F)(F)F)[nH]c4c3)nc12
[1]
  pIC50: 6.55

## Cc1cc(C)n2nc(-c3ccn4cc(-c5ccccc5)nc4n3)nc2n1
[2]
  pIC50: < 5.00
[3]
  pIC50: < 5.00

## COc1cccnc1-c1nc2ccc(-c3nc4c(C)ncc(C)n4n3)cc2[nH]1
[4]
  microsomal CLint: 5.4 µL/min/mg
[5]
  microsomal CLint: 0.7 µL/min/mg
[1]
  pIC50: 7.40
[2]
  pIC50: < 5.00
[3]
  pIC50: < 5.00

## Cc1ncc(C)n2nc(-c3ccc4nc(-c5cscn5)[nH]c4c3)nc12
[1]
  pIC50: 6.57

## Cc1ncc(C)n2nc(-c3ccc4nc(-c5cccnc5)[nH]c4c3)nc12
[1]
  pIC50: 6.78
[2]
  pIC50: < 5.00
[3]
  pIC50: < 5.00

## Cc1cc(C)n2nc(CCc3nc(-c4ccccc4)cn3C)nc2n1
[6]
  pIC50: 7.17
[7]
  CLH: 13 µL/min/mg

## Cc1ncc(C)n2nc(-c3ccc4nc(-c5ccccc5C(F)(F)F)[nH]c4c3)nc12
[1]
  pIC50: < 6.00

## Cc1ncc(C)n2nc(-c3ccc4nc(-c5ncccc5F)[nH]c4c3)nc12
[4]
  microsomal CLint: 1.8 µL/min/mg
[1]
  pIC50: 7.16
[2]
  pIC50: < 5.00
[3]
  pIC50: < 5.00

## Cc1ncc(C)n2nc(-c3ccn4cc(-c5cccc(Cl)c5)nc4n3)nc12
[4]
  microsomal CLint: 18.9 µL/min/mg
[1]
  pIC50: 6.97
[2]
  pIC50: < 5.00
[3]
  pIC50: < 5.00

## Cc1ncc(C)n2nc(-c3ccc4cc(-c5ccccc5)nn4c3)nc12
[1]
  pIC50: 6.24

## Cc1cnc(-c2nc3ccc(-c4nc5c(C)ncc(C)n5n4)cc3[nH]2)s1
[1]
  pIC50: 6.70
[2]
  pIC50: < 5.00
[3]
  pIC50: < 5.00

## Cc1ncc(C)n2nc(-c3ccc4[nH]c(-c5ccccc5F)nc4c3)nc12
[2]
  pIC50: < 5.00
[3]
  pIC50: < 5.00

## Cc1cc(C)n2nc(-c3ccn4cc(-c5ccccn5)nc4n3)nc2n1
[1]
  pIC50: 6.55

## Cc1ncc(C)n2nc(-c3ccc4nc(-c5cnc6ccccc6n5)[nH]c4c3)nc12
[1]
  pIC50: < 6.00

## Cc1ncc(C)n2nc(-c3ccc4nc(-c5cccc(Br)c5)[nH]c4c3)nc12
[1]
  pIC50: 6.84
[2]
  pIC50: < 5.00
[3]
  pIC50: < 5.00

## Cc1ncc(C)n2nc(-c3ccc4[nH]c(-c5ccccc5)nc4c3)nc12
[4]
  microsomal CLint: 27.4 µL/min/mg
[5]
  microsomal CLint: 34.4 µL/min/mg
[2]
  pIC50: < 5.00
[3]
  pIC50: < 5.00

## Cc1cc(C)n2nc(-c3ccc4nc(-c5ccccc5)n(C)c4c3)nc2n1
[1]; sf9
  IC50: Not Active

## Cc1cc(C)n2nc(-c3ccc4nc(-c5ccccc5)[nH]c4c3)nc2n1
[2]
  pIC50: < 5.00
[3]
  pIC50: < 5.00

## Cc1cc(C)n2nc(-c3ccn4cc(-c5nccs5)nc4n3)nc2n1
[1]
  pIC50: 6.34

## Cc1ncc(C)n2nc(-c3ccc4nc(-c5ccc(Cl)s5)[nH]c4c3)nc12
[1]
  pIC50: 6.79
[2]
  pIC50: < 5.00
[3]
  pIC50: < 5.00

## Cc1ncc(C)n2nc(-c3ccn4cc(-c5nccs5)nc4n3)nc12
[1]
  pIC50: 6.87
[2]
  pIC50: < 5.00
[3]
  pIC50: < 5.00

## Cc1ncc(C)n2nc(-c3ccn4cc(-c5ccccn5)nc4n3)nc12
[1]
  pIC50: 6.94
[2]
  pIC50: < 5.00
[3]
  pIC50: < 5.00

## Cc1nc(-c2ccc3nc(-c4ccccc4)[nH]c3c2)nc2ccccc12
[4]
  microsomal CLint: > 450 µL/min/mg
[1]
  pIC50: 6.50

## Cc1ncc(C)n2nc(-c3ccc4nc(-c5ccccc5C#N)[nH]c4c3)nc12
[1]
  pIC50: 6.42

## Cc1ncc(C)n2nc(-c3ccc4nc(-c5nccn5C)[nH]c4c3)nc12
[1]
  pIC50: 6.55

## Cc1ccccc1-c1nc2ccc(-c3nc4c(C)ncc(C)n4n3)cc2[nH]1
[1]
  pIC50: 6.62

## Cc1cc(C)n2c(Br)c(CSc3nc4ccccc4[nH]3)nc2n1
[6]
  pIC50: 6.68
[7]
  CLH: 3.6 µL/min/mg

## Cc1nc(-c2ccn3cc(-c4ccccc4)nc3n2)nc2ccccc12
[1]
  pIC50: 6.79

## Cc1ncc(C)n2nc(-c3ccn4nc(-c5ccccc5)nc4c3)nc12
[1]
  pIC50: 6.57

## COc1ccnc(-c2nc3ccc(-c4nc5c(C)ncc(C)n5n4)cc3[nH]2)c1
[1]
  pIC50: < 6.55

## Cc1ncc(C)n2nc(-c3ccc4nc(-c5nccs5)[nH]c4c3)nc12
[2]
  pIC50: < 5.00
[3]
  pIC50: < 5.00

## Cc1ncc(C)n2nc(-c3ccc4nc(-c5ccco5)[nH]c4c3)nc12
[4]
  microsomal CLint: 26.3 µL/min/mg
[1]
  pIC50: 7.17
[2]
  pIC50: < 5.00
[3]
  pIC50: < 5.00

## Cc1ncc(C)n2nc(-c3ccc4[nH]c(-c5ccccn5)nc4c3)nc12
[4]
  microsomal CLint: 11.1 µL/min/mg
[2]
  pIC50: < 5.00
[3]
  pIC50: < 5.00

## Cc1ncc(C)n2nc(-c3ccc4nc(-c5ccc(F)cc5)[nH]c4c3)nc12
[2]
  pIC50: < 5.00
[3]
  pIC50: < 5.00

## COc1ccccc1-c1cn2ccc(-c3nc4c(C)ncc(C)n4n3)nc2n1
[4]
  microsomal CLint: 9.1 µL/min/mg
[1]
  pIC50: 7.28
[2]
  pIC50: < 5.00
[3]
  pIC50: < 5.00

## Cc1ncc(C)n2nc(-c3ccn4cc(-c5ccccc5Br)nc4n3)nc12
[4]
  microsomal CLint: 1.8 µL/min/mg
[1]
  pIC50: 6.84
[2]
  pIC50: < 5.00
[3]
  pIC50: < 5.00

## Cc1cc(C)n2nc(-c3ccn4nc(-c5ccccc5)nc4c3)nc2n1
[1]
  pIC50: 6.42

## Cc1ncc(C)n2nc(-c3ccn4cc(-c5ccc(F)cc5)nc4n3)nc12
[4]
  microsomal CLint: 3.1 µL/min/mg
[1]
  pIC50: 7.12
[2]
  pIC50: < 5.00
[3]
  pIC50: < 5.00

## Cc1ncc(C)n2nc(-c3ccc4[nH]c(-c5cocn5)nc4c3)nc12
[1]
  pIC50: < 6.52

## Cc1cc(C)n2nc(-c3ccc4cc(-c5ccccc5)nn4c3)nc2n1
[1]
  pIC50: 6.11

## Cc1ncc(C)n2nc(-c3ccc4nc(-c5cccs5)[nH]c4c3)nc12
[1]
  pIC50: 7.55
[2]
  pIC50: < 5.00
[3]
  pIC50: < 5.00

## Cc1ncc(C)n2nc(-c3ccc4nc(Cc5ccccc5)[nH]c4c3)nc12
[1]
  pIC50: < 6.00

## COc1ccccc1-c1nc2ccc(-c3nc4c(C)ncc(C)n4n3)cc2[nH]1
[2]
  pIC50: < 5.00
[3]
  pIC50: < 5.00

## Cc1ncc(C)n2nc(-c3ccn4cc(-c5ccc(F)cc5Cl)nc4n3)nc12
[4]
  microsomal CLint: 11.5 µL/min/mg
[1]
  pIC50: < 6.00

## Cc1ncc(C)n2nc(-c3ccn4cc(-c5ccc(Br)cc5)nc4n3)nc12
[4]
  microsomal CLint: 15 µL/min/mg
[1]
  pIC50: < 6.00

## Cc1ncc(C)n2nc(-c3ccc4nc(-c5cnccn5)[nH]c4c3)nc12
[1]
  pIC50: < 6.00

Reference: ChEMBL document CHEMBL4152287, “Synthesis and characterization of novel classes of PDE10A inhibitors - 1H-1,3-benzodiazoles and imidazo[1,2-a]pyrimidines” (Eur J Med Chem, 2018)
